In the library only some 4.8% were active in any assay of this set; here they are far more common.
Mdm2-MdmX inh = inhibitors of human Mdm2/MdmX interaction. SaOS-2 split-luciferase Mdm2/MdmX complementation, luminescence. inhibition, % at 8 µM. O15151+Q00987. 330,000 tested, 3% active;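 active means inhibition of at least 50% at 8 µM in the primary screen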
Target sequence (O15151 whole entry, looked up): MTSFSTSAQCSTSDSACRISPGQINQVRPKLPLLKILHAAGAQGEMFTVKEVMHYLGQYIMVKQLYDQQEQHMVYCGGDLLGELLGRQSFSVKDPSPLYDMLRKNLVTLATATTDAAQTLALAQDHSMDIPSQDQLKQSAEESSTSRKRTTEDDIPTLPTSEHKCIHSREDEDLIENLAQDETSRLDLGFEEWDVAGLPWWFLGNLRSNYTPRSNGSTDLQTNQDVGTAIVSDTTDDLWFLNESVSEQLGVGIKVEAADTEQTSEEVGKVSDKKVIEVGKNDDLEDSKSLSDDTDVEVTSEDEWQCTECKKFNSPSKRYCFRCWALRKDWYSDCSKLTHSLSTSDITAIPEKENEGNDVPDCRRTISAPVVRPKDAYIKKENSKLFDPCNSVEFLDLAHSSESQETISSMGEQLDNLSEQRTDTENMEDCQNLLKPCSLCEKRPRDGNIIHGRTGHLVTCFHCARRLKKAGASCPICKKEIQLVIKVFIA
Target sequence (Q00987 whole entry, looked up): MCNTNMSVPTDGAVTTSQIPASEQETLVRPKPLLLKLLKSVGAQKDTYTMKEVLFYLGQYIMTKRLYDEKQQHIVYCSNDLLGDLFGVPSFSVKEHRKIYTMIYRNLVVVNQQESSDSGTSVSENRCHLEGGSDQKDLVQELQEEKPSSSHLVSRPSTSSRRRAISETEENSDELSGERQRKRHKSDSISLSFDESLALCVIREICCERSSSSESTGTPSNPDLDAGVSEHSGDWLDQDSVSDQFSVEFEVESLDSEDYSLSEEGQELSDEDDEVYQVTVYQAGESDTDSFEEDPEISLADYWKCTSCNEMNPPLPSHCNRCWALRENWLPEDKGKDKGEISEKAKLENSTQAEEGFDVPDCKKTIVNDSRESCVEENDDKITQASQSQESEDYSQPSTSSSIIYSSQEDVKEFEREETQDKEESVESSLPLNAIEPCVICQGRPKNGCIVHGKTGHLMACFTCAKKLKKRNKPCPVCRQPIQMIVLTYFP
CSC inhib = blocks cancer stem cells; cancer stem cell-like cells viability, luminescence; inhibition, % at 7.5 µM; 300,000 tested, 1.1% active; in the data active means inhibition above about 75%; tested in HMLE shEcad cells
SKKanGAS inh = SKKanGAS growth inhibition; inhibition, % at 7.5 µM; AID 1662; 300,000 tested, 1.3% active; S. pyogenes SKKanGAS, kanamycin growth, BacTiter-Glo, 6 h;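 active means mean replicate score, as percent of positive control median, at least 50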;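 further: strain carries kanamycin resistance gene driven by streptokinase promoter and grows in 40 µg/ml kanamycin; loss of luminescence reflects streptokinase promoter inhibition or plain growth inhibition; 0% = median of DMSO wells and 100% = positive control at its reference dose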
CHOP UPR activ = activators of apoptotic arm of unfolded protein response (CHOP). CHO-CHOP luciferase reporter, UPR activation, luminescence; percent of tunicamycin response over DMSO baseline. activation, % at 10 µM. 330,000 tested, 0.34% active. AID 449763;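 active means at 10 µM dose, activation of 40% or more, normalized to positive control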;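 further: 100% = tunicamycin at 10 µg/mL and 0% = DMSO alone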
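Dosing – one dose, 10 µM in 0.5% DMSO · System – CHO-CHOP cells, stable luciferase reporter of PERK-eIF2a-CHOP signalling · Input – 500 cells/well · Control set – tunicamycin 10 µg/mL final as positive, DMSO-only wells as negative · Timing – 6 h compound treatment, 37 °C · Measure – % activation vs tunicamycin · Technique – luminescence read with Steady-Glo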
Beta cell apopt = beta cell apoptosis inhibition; INS-1E cytokine-induced death, ATP luminescence, 48 h; percent of positive-control rescue, neutral wells zero; protection from apoptosis, % (test concentration not listed); 300,000 tested, 0.8% active; AID 435005;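 active means Every replicate reaches about 75%, or at least half do and their mean reaches it too, limit read from the data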;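 further: 0% = cytokine-treated negative control wells and 100% = positive control rescue; higher means more ATP so stronger rescue from cytokine killing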
XBP1 UPR activ = adaptive UPR (XBP1) activation. CHO-XBP1 luciferase reporter, IRE1-XBP1 UPR activation, luminescence; percent of tunicamycin response, DMSO as zero. activation, % at 20 µM. 330,000 tested, 0.33% active. AID 463104;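 active means versus positive control, 20 µM dose yields 30% or more activation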;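 further: 100% = tunicamycin at 10 µg/mL and 0% = DMSO only wells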
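Assay system: IRE1-XBP1 luciferase reporter CHO line. Input: 1000 cells/well. Buffer or medium: F12 with 10% serum. Doses: 20 µM, 1% DMSO. Times: overnight seeding at 37 °C, 6 h compound treatment at 37 °C. Technique: Steady-Glo luciferase glow luminescence, 10 min after reagent addition.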
Mdm2 MdmX conf = human Mdm2/MdmX binding inhibition, confirmed | luminescent assay | inhibition, % at 8 µM | 10,000 tested, 55% active | shares compounds with Mdm2-MdmX inh; in the data active means inhibition above about 40%
Full FLuc ctr = full-length luciferase inhibition in Mdm2/MdmX counter-screen | inhibition, % at 8 µM | AID 504607 | SaOS-2 full-length luciferase counterscreen, luminescence | 6,200 tested, 77% active | shares compounds with Mdm2-MdmX inh;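 active means mean inhibition at 8 µM reaching about 37%, which flags the compound as non-specific, limit read from the data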;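 further: p53-null SaOS-2 cells with luciferase driven by a doxycycline-inducible promoter; compound on cells about two nights before reading with doxycycline added after day one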
Numbers without * were called inactive; . = no result shown; + = active, no number.

SMILES	Mdm2-MdmX inh	CSC inhib	SKKanGAS inh	CHOP UPR activ	Beta cell apopt	XBP1 UPR activ	Mdm2 MdmX conf	Full FLuc ctr
Cc1noc(C)c1COc1ccc(C(=O)NNC(=O)c2ccccc2O)cc1	26.5	40.7	-3.5	3.0	-0.6	-1.7	.	.
CC(C)C[C@H]1CN=C(Nc2ccccc2)N1CCc1cccc(F)c1	57.9*	26.3	.	2.6	-4.6	-1.6	-18.6	.
COc1ccc(/C(C)=N/NC(=O)c2nnn(-c3nonc3N)c2CN(C)c2ccccc2)cc1	50.1*	-3.9	-2.0	-1.8	15.5	1.9	1.9	.
O=C(O)CCN1C(=O)c2ccc(NC(=O)COc3ccccc3)cc2C1=O	20.0	-14.4	-6.8	-0.9	-19.2	-0.5	.	.
COc1ccc2nc(N3C(=O)/C(=C/c4ccccc4)NC3=S)sc2c1	54.1*	-3.2	92.4*	0.4	14.0	0.7	37.5	.
Cc1ccc(C)c(OCCCNCc2ccccc2)c1	18.1	1.6	2.1	0.4	.	0.6	.	.
CCCCOc1ccc(C(=O)NCC(=O)NCC2CCCO2)cc1 (stereo unspecified)	-5.8	-5.6	9.0	0.2	3.0	-4.2	.	.
COc1cc2c(cc1NC(=O)c1ccc(C(C)(C)C)cc1)CCCC2	69.1*	58.1	-3.7	-1.3	3.1	-1.8	74.2*	61.9*
Cc1cc(Cl)ccc1OCC(=O)OCC(=O)N(CC(C)C)c1c(N)n(Cc2ccccc2)c(=O)[nH]c1=O	-7.9	7.2	2.0	-1.8	-3.6	1.9	.	.
CC1Cc2ccccc2N1C(=O)c1cccnc1 (stereo unspecified)	2.2	4.6	-3.0	-0.4	0.9	3.6	.	.
COc1ccc(OC)c(Nc2nc(N)c([N+](=O)[O-])c(NCc3ccccc3)n2)c1	85.0*	16.2	-7.6	2.8	11.9	13.6	22.2	.
O=C1OCCC1Sc1nnc(-c2ccc(Cl)cc2Cl)o1 (stereo unspecified)	77.4*	-3.8	-17.4	-5.9	2.8	-7.4	62.1*	48.9*
Cc1cc(N2CCC(C)CC2)nc(NCc2ccccc2)n1	79.9*	36.6	-9.5	6.0	100.7*	8.8	51.5*	39.5*
C[C@@H]1C(=O)OC[C@H]1NC(=O)OCc1ccccc1	10.2	-19.7	2.0	0.1	-6.4	-2.2	.	.
Cn1c(=O)c2c(nc(NCc3ccco3)n2C/C=C/c2ccccc2)n(C)c1=O	50.9*	16.5	-1.9	0.1	52.1	-7.2	21.9	.
COc1ccc(-c2c(-c3cc(OC)cc(OC)c3)n(C)c3ccc(-c4ccc(S(N)(=O)=O)cc4)cc23)cc1	56.7*	1.8	.	15.9	-2.9	0.4	40.0	80.3*
COc1ccc(N2CC(C(=O)N3CCN(Cc4ccc5c(c4)OCO5)CC3)CC2=O)cc1 (stereo unspecified)	3.7	9.9	-0.7	0.0	.	-4.4	.	.
COc1ccc2cc3c(N)nn(C(=O)c4cccc([N+](=O)[O-])c4)c3nc2c1	88.4*	-10.5	0.1	-0.7	-19.3	-0.4	66.9*	32.1
CCc1cc(C(=O)N/N=C/c2ccc(O)cc2O)c2ccccc2n1	63.5*	94.1*	2.8	-1.3	92.5*	-0.9	63.7*	36.1*
Cc1cccn2c(=O)c(C=NCc3ccco3)c(Nc3ccc(SC(F)F)cc3)nc12	55.7*	-2.8	14.5	2.5	24.8	0.3	5.2	.
COc1ccc(OC)c(N(CC(=O)N2CCOCC2)S(C)(=O)=O)c1	-10.7	-15.7	-1.1	5.3	1.0	-6.3	.	.
COc1ccc(/C=N/NC(=O)c2cccc(Br)c2)cc1Cn1cc(Cl)cn1	59.7*	.	10.4	-2.2	1.2	-1.4	49.7*	67.1*
CSCC[C@H](NC(=O)[C@@H]1Cc2c([nH]c3ccccc23)C2c3ccccc3C(=O)N21)C(=O)NCC1CCCO1 (stereo partly specified)	7.7	-5.4	4.1	1.6	-9.2	-2.6	.	.
NNc1cc(C(=O)O)ccc1Cl	-1.4	-7.5	-10.6	2.6	-2.0	-2.3	.	.
CCn1c(=O)oc2cc(NC(=O)CCl)ccc21	66.2*	-11.8	-0.2	3.1	1.8	1.2	32.3	.
SMILES	Mdm2-MdmX inh	CSC inhib	SKKanGAS inh	CHOP UPR activ	Beta cell apopt	XBP1 UPR activ	Mdm2 MdmX conf	Full FLuc ctr
CCn1c(=O)c([N+](=O)[O-])c(NCCN(C)C)c2ccccc21	12.0	0.6	12.9	1.8	-7.7	-1.7	.	.
O=c1c2nncn2c2cc(C(F)(F)F)ccc2n1CCNc1ncc(C(F)(F)F)cc1Cl	1.2	10.2	1.7	-0.8	5.8	2.1	.	.
Cc1cc(C)n(-c2nc(Nc3ccccc3C)nc(-n3nc(C)cc3C)n2)n1	66.5*	9.6	97.6*	5.2	.	-3.2	20.6	.
O=C(Cc1ccc(-c2ccccc2)cc1)Nc1ccccn1	68.5*	68.2	9.8	5.4	7.7	1.7	55.1*	62.1*
Cc1nc2c(c(C)nn2-c2ccccc2)c(C)c1CCC(=O)Nc1ccc(CN2CCCC2)cc1	63.8*	18.9	3.8	0.6	24.0	-2.0	35.0	53.0*
COc1ccc(-n2cc(-c3ccccc3)c3c(N4CC(C)OC(C)C4)ncnc32)cc1 (stereo unspecified)	63.8*	69.2	15.2	0.7	9.4	3.1	50.0*	84.1*
CN1CCN(c2ncnc3c2cnn3-c2ccc(Cl)cc2)CC1	51.2*	39.1	0.9	-3.6	0.1	-6.6	60.5*	+
Cc1nc(Nc2ccncc2)c2oc3ccccc3c2n1	72.5*	-1.8	-5.7	-2.2	47.0	1.4	54.8*	47.5*
CCOC(=O)c1sc(Nc2nc(C)cc(C)n2)nc1C	56.6*	49.7	17.2	1.4	32.9	6.0	60.3*	57.2*
Cc1ccc(C#N)c(SCc2cc3c(cc2Cl)OCO3)n1	24.2	1.4	-2.1	0.8	-3.9	-0.8	.	.
Cc1ccc(N(CCC#N)C(=O)CSc2nnc3ccccn23)cc1	0.6	.	.	-1.4	2.0	-1.3	.	.
Cc1ccccc1-c1nc(CN2CCC(C(=O)NC3CCCCC3)CC2)c(C)o1	4.5	7.6	-0.8	-1.6	-0.7	-1.2	.	.
CCC1CCCCN1S(=O)(=O)c1ccc(NC(=O)c2nc(S(C)(=O)=O)ncc2Cl)cc1 (stereo unspecified)	97.5*	114.7*	50.6*	-11.2	107.9*	-8.5	100.2*	0.8
Cc1nccn1CCOc1ccccc1Cl	3.4	.	2.2	-0.7	.	-6.2	.	.
OCCSc1nc(-c2ccccc2)nc2ccc(F)cc12	-1.6	13.1	0.1	-1.1	0.3	2.2	.	.

Source: PubChem (several laboratories)
